Measured values from ChEMBL document CHEMBL5543129, “Peptide Inhibitor Targeting the Extraterminal Domain in BRD4 Potently Suppresses Breast Cancer Both In Vitro and In Vivo” (J Med Chem, 2024).
Activity calls are given as the source filed them. The rule behind the calls is not given here. Square brackets hold non-standard residues; d marks the D form. Peptide text beside a SMILES is read from it. Hyp = O=C(O)[C@@H]1C[C@@H](O)CN1; Ahx = NCCCCCC(=O)O

Key:
[1] = test system: MCF7; assay: Antitumor activity against human MCF7 cells xenografted in BALB/c nude mouse assessed as reduction in tumor growth at 25 mg/kg, ip administered every 2 days; type: functional, organism-based
Outline: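 Female BALB/c nude mice, 4–6 wk, given 5 × 10^6 cells in PBS subcutaneously; MCF7 mice also had E2 (10^-2 M) brushed on the neck every 2 days. Randomised at ~50 mm3. Peptide in 0.9% saline, 25 mg/kg ip every 2 days. Caliper volume (1/2 × L × W²) every 2 days.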

[2] = test system: MCF7; assay: Downregulation of c-Myc gene expression in human MCF7 cells at 10 uM incubated for 6 hrs by RT-qPCR analysis; type: functional, cell-based
Outline: (§1)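 Cells treated with peptide (10 μM) for 6 h; c-Myc, N-myc and CCND1 mRNA measured by RT-qPCR. Three biological repeats.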

[3] = test system: MDA-MB-231; assay: Downregulation of c-Myc gene expression in human MDA-MB-231 cells at 10 uM incubated for 6 hrs by RT-qPCR analysis; type: functional, cell-based; outline: as §1
[4] = Downregulation of CCND1 protein expression in human MCF7 cells assessed as fold change in remaining CCND1 level at 10 uM incubated for 24 hrs by immunoblotting analysis (reference value: 1); type: functional
Outline: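 Cells treated with peptide (10 μM) for 24 h. Lysates in Tris/NaCl/EDTA/1% Triton X-100, run on 10% SDS-PAGE and immunoblotted with ECL detection. β-actin as loading control. Three repeats, quantified against untreated cells.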

[5] = test system: Mus musculus; assay: Downregulation of c-Myc mRNA expression in BALB/c mouse tumor xenografted with human MDA-MB-231 cells at 25 mg/kg, ip administered every 2 days by RT-qPCR analysis; type: functional, organism-based
Outline: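 Female BALB/c nude mice (4–6 weeks) implanted subcutaneously with 5 × 10^6 cells in PBS. For MCF7 grafts, estrogen (E2, 10–2 M) is brushed on every 2 days. Treatment starts at ~50 mm3 after randomization, with peptide in normal saline ip every 2 days. Tumour mRNA is measured by RT-qPCR.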

[6] = test system: Mus musculus; assay: Downregulation of N-myc mRNA expression in BALB/c mouse tumor xenografted with human MDA-MB-231 cells at 25 mg/kg, ip administered every 2 days by RT-qPCR analysis; type: functional, organism-based
[7] = test system: Mus musculus; assay: Downregulation of CCND1 mRNA expression in BALB/c mouse tumor xenografted with human MDA-MB-231 cells at 25 mg/kg, ip administered every 2 days by RT-qPCR analysis; type: functional, organism-based
[8] = test system: MDA-MB-231; assay: Inhibition of colony formation in human MDA-MB-231 cells at 10 uM incubated for 2 weeks in presence of 5 uM JQ1 by crystal violet staining based assay; type: functional, cell-based
Outline: (§2)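 Cells are seeded at 1 × 10^3/well and treated with peptide (10 μM) for 2 weeks, alone or with JQ1 5 μM, iJMJD6 10 μM, ICI 2.5 μM, or tamoxifen 3 μM (tamoxifen-resistant lines). Colonies are stained with crystal violet, dissolved in 10% acetic acid, and read at 590 nm. Three biological repeats.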

[9] = test system: MDA-MB-231; assay: Inhibition of cell migration in human MDA-MB-231 cells at 10 uM incubated for 12 hrs in presence of 5 uM JQ1 by inverted microscopic assay; type: functional, cell-based
Outline: (§3)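 Cells are seeded at 5 × 10^5/well and scratched at 80–90% confluence. They are kept in serum-free medium with peptide (10 μM); partner agents are JQ1 5 μM, iJMJD6 10 μM, or ICI 2.5 μM. Wound area is imaged by inverted microscope at 0 and 12 or 24 h. Wound closure % = (A0−A1)/A0 × 100. Three biological repeats.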

[10] = Toxicity in BALB/c mouse xenografted with human MCF7 cells assessed as change in kidney morphology at 12.5 mg/kg, ip administered every 2 days in presence of 50 mg/kg JQ1; type: organism-based; settings: in vivo, 48 h
[11] = Toxicity in BALB/c mouse xenografted with human MCF7 cells assessed as change in heart weight at 12.5 mg/kg, ip administered every 2 days in presence of 50 mg/kg JQ1; type: organism-based; settings: in vivo, 48 h
[12] = Toxicity in BALB/c mouse xenografted with human MCF7 cells assessed as change in spleen weight at 12.5 mg/kg, ip administered every 2 days in presence of 50 mg/kg JQ1; type: organism-based; settings: in vivo, 48 h
[13] = Toxicity in BALB/c mouse xenografted with human MDA-MB-231 cells assessed as change in kidney morphology at 12.5 mg/kg, ip administered every 2 days in presence of 50 mg/kg JQ1; type: organism-based; settings: in vivo, 48 h
Outline: (§4)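 Female BALB/c nude mice (4–6 weeks) carried sc MDA-MB-231 xenografts (5 × 10^6 cells) and were randomized at about 50 mm3. Peptide (12.5 mg/kg ip in saline) and JQ1 (50 mg/kg ip, DMSO/10% HPBCD 1:10) were given every 2 days, alone or combined. Body weight was recorded, and heart, liver, spleen, lung and kidney morphology and weight were assessed.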

[14] = Toxicity in BALB/c mouse xenografted with human MDA-MB-231 cells assessed as change in spleen morphology at 12.5 mg/kg, ip administered every 2 days in presence of 50 mg/kg JQ1; type: organism-based; settings: in vivo, 48 h; outline: as §4
[15] = Toxicity in BALB/c mouse xenografted with human MDA-MB-231 cells assessed as change in heart weight at 12.5 mg/kg, ip administered every 2 days in presence of 50 mg/kg JQ1; type: organism-based; settings: in vivo, 48 h; outline: as §4
[16] = test system: MCF7; assay: Inhibition of colony formation in human MCF7 cells at 10 uM incubated for 2 weeks in presence of JMJD6 inhibitor by crystal violet staining based assay; type: functional, cell-based; outline: as §2
[17] = test system: MCF7; assay: Inhibition of cell migration in human MCF7 cells at 10 uM incubated for 24 hrs in presence of JMJD6 inhibitor by inverted microscopic analysis; type: functional, cell-based; outline: as §3
[18] = test system: T47D; assay: Inhibition of cell migration in human T47D cells at 10 uM incubated for 24 hrs in presence of JMJD6 inhibitor by inverted microscopic analysis; type: functional, cell-based; outline: as §3
[19] = Toxicity in BALB/c mouse xenografted with human MCF7 cells assessed as change in body weight at 12.5 mg/kg, ip administered every 2 days in presence of 12.5 mg/kg JMJD6 inhibitor; type: organism-based; settings: in vivo, 48 h
Outline: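 Female BALB/c nude mice carried MCF7 xenografts (5 × 10^6 cells sc, E2 10–2 M brushed every 2 days) and were randomized at about 50 mm3. Peptide was given at 12.5 mg/kg ip every 2 days, and iJMJD6 (DMSO/PBS 1:20) at 12.5 mg/kg ip every other day, alone or combined. Body and organ weights were recorded.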

[20] = Downregulation of BRD4 protein expression in BALB/c mouse tumor xenografted with human MDA-MB-231 cells assessed as fold change in remaining BRD4 level at 25 mg/kg, ip administered every 2 days by immunoblotting analysis; type: functional
Outline: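 Tumours taken from xenograft mice dosed with peptide at 25 mg/kg ip every 2 days. […] Three repeats.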

Molecule	Activity [1]	Activity [2]	Activity [3]	fold change (FC) [4]	Activity [5]	Activity [6]	Activity [7]	inhibition [8]	inhibition [9]	Activity [10]	Activity [11]	Activity [12]	Activity [13]	Activity [14]	Activity [15]	inhibition [16]	inhibition [17]	inhibition [18]	Activity [19]	fold change (FC) [20]
H-YGRKKRRQRRRRNQKFKCGE-OH	Active	Active	Active	0.68	Active	Active	Active	Active	Active	Non-Toxic	Non-Toxic	Non-Toxic	Non-Toxic	Non-Toxic	Non-Toxic	Active	Active	Active	Non-Toxic	0.63
CC[C@H](C)[C@H](NC(=O)[C@H](Cc1ccc(O)cc1)NC(=O)[C@@H]1C[C@@H](O)CN1C(=O)[C@H](C)NC(=O)[C@@H](NC(=O)CCCCCNC(=O)[C@H](CCC(=O)O)NC(=O)CNC(=O)[C@H](CS)NC(=O)[C@H](CCCCN)NC(=O)[C@H](Cc1ccccc1)NC(=O)[C@H](CCCCN)NC(=O)[C@H](CCC(N)=O)NC(=O)[C@H](CC(N)=O)NC(=O)[C@H](CCCNC(=N)N)NC(=O)[C@H](CCCNC(=N)N)NC(=O)[C@H](CCCNC(=N)N)NC(=O)[C@H](CCCNC(=N)N)NC(=O)[C@H](CCC(N)=O)NC(=O)[C@H](CCCNC(=N)N)NC(=O)[C@H](CCCNC(=N)N)NC(=O)[C@H](CCCCN)NC(=O)[C@H](CCCCN)NC(=O)[C@H](CCCNC(=N)N)NC(=O)CNC(=O)[C@@H](N)Cc1ccc(O)cc1)[C@@H](C)CC)C(=O)O (H-YGRKKRRQRRRRNQKFKCGE[Ahx]IA[Hyp]YI-OH)	Active	Active	Active	0.58	Active	Active	Active	Active	Active	Non-Toxic	Non-Toxic	Non-Toxic	Non-Toxic	Non-Toxic	Non-Toxic	Active	Active	Active	Non-Toxic	0.15
